Data set [1] in a line: melting temperature; fluorescence melt of hairpins on a sequencing array, two-state fit, raised by 9.35 °C to match UV melts. The settings on record: sodium 0.088 M. The method, boiled down:
(§1)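 Bootstrapped two-state fits yielded melting temperature and folding enthalpy for library hairpins. Cy3 fluorescence, with annealed Cy3 and quencher oligos, was imaged on a sequenced MiSeq flow cell in 50 mM Na-HEPES pH 8.0, 25 mM NaCl in 2.5 °C steps up to 60 °C, and normalised to pre-quench Cy3 and to control constructs. Four replicates were combined by inverse variance, and fitted temperatures were raised by 9.35 °C to match UV melts.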

A short description of data set [2]: folding enthalpy; higher = less favourable; fluorescence melt of hairpins on a sequencing array, two-state fit. The settings on record: sodium 0.088 M. The method, boiled down:
as §1

Among the data in the array DNA melting data of Ke et al. (doi:10.1101/2024.01.08.574731) are Tm and folding enthalpy values, retold here.

For the sequence GCGCTGCCGAAAGGCCGC (((..(((....)))))), the Tm in data set [1] amounted to 58.5 °C. Also, the folding enthalpy in data set [2] was -17.8 kcal/mol.

As for GCGCTGCGAAAGCAAAGC ((..(((....)))..)), the Tm in data set [1] was 60 °C. In data set [2], the folding enthalpy was -17.7 kcal/mol.

Consider GCGCTGCGAAAGCAACGC (((.(((....))).))), for which the Tm in data set [1] was found to be 61.5 °C. Moreover, the folding enthalpy in data set [2] is -49 kcal/mol.

On to GCGCTGCGAAAGCACCGC (((.(((....))).))), for which, in data set [1], the Tm came to 53.9 °C. Also, the folding enthalpy in data set [2] is -46.8 kcal/mol.

Turning to GCGCTGCGAAAGCACTGC ((..(((....)))..)), the Tm in data set [1] was determined as 41 °C. For the same sequence, in data set [2], the folding enthalpy is -16.8 kcal/mol.

Regarding GCGCTGCGAAAGCCACGC (((..((....))..))), the Tm in data set [1] worked out at 52.7 °C. Further, the folding enthalpy in data set [2] is -19.7 kcal/mol.

Consider GCGCTGCGAAAGCCCCGC (((..((....))..))), for which, in data set [1], the Tm stood at 41.5 °C. Also, the folding enthalpy in data set [2] was -22.5 kcal/mol.

GCGCTGCGAAAGCCGAGC ((.(.((....)).).)): in data set [1], the Tm stood at 50.8 °C. In data set [2], the folding enthalpy was -23.2 kcal/mol.

Regarding GCGCTGCGAAAGCCGGGC ((.(.((....)).).)), in data set [1], the Tm is 50.9 °C. Besides, the folding enthalpy in data set [2] was -20.5 kcal/mol.

On to GCGCTGCGAAAGCGCCGC (((..((....))..))), for which the Tm in data set [1] stood at 61.6 °C. The folding enthalpy in data set [2] is -9.61 kcal/mol.

Regarding GCGCTGCGAAAGCGTCGC (((..((....))..))), the Tm in data set [1] came out at 59.7 °C. Besides, in data set [2], the folding enthalpy was -25.4 kcal/mol.

As for GCGCTGGCGAAAGCCCGC (((..(((....)))))), the Tm in data set [1] was 55.5 °C. For the same sequence, the folding enthalpy in data set [2] is -17 kcal/mol.

In the case of GCGCTGGGAAACCAACGC (((.(((....))).))), in data set [1], the Tm was found to be 52.7 °C. In addition, the folding enthalpy in data set [2] is -47.8 kcal/mol.

As for GCGCTTCCGAAAGGACGC (((..(((....)))))), the Tm in data set [1] worked out at 52 °C. Besides, the folding enthalpy in data set [2] was -20.3 kcal/mol.

Regarding GCGCTTGGAAACAAGCAC (.(((((....))))).), the Tm in data set [1] worked out at 45.7 °C. For the same sequence, the folding enthalpy in data set [2] is -15.2 kcal/mol.

Consider GCGCTTGGAAACAGGTGC ((.(.((....)).).)), for which the Tm in data set [1] was 40.6 °C. Also, the folding enthalpy in data set [2] is -28.5 kcal/mol.

On to GCGGAACCCCGC ((((....)))), for which, in data set [1], the Tm is 51.3 °C. In data set [2], the folding enthalpy is -21 kcal/mol.

Regarding GCGGAACCCGC ((((...)))), the Tm in data set [1] turned out to be 53.8 °C. Also, the folding enthalpy in data set [2] is -20.8 kcal/mol.

Regarding GCGGAACCGAAAGGTCGC (((..(((....)))))), the Tm in data set [1] stood at 54.7 °C. For the same sequence, in data set [2], the folding enthalpy is -27.7 kcal/mol.

GCGGAAGGAAACTTCCAC (.(((((....))))).): the Tm in data set [1] was determined as 37.4 °C. In data set [2], the folding enthalpy is -15.9 kcal/mol.

Take GCGGAATCCGC ((((...)))): in data set [1], the Tm was found to be 51.7 °C. In data set [2], the folding enthalpy is -23.4 kcal/mol.

In the case of GCGGACACCGC ((((...)))), in data set [1], the Tm worked out at 56.2 °C. Besides, the folding enthalpy in data set [2] is -26.3 kcal/mol.

With GCGGACCCCCGC ((((....)))), the Tm in data set [1] worked out at 53.3 °C. Also, the folding enthalpy in data set [2] was -34.6 kcal/mol.

Turning to GCGGACGAAAGTCATCGC ((((((....)))..))), the Tm in data set [1] turned out to be 50.1 °C. Also, the folding enthalpy in data set [2] was -25.7 kcal/mol.

As for GCGGACGAAAGTCCCGC ((((((....))).))), in data set [1], the Tm was 67.1 °C. Further, the folding enthalpy in data set [2] was -20.8 kcal/mol.

For the sequence GCGGACGAAAGTCGCCGC ((((((....)))..))), the Tm in data set [1] came to 52.4 °C. For the same sequence, the folding enthalpy in data set [2] is -18.1 kcal/mol.

As for GCGGACGCCCGC ((((....)))), in data set [1], the Tm was determined as 56.1 °C. For the same sequence, in data set [2], the folding enthalpy was -20.1 kcal/mol.

For the sequence GCGGACTCCCGC ((((....)))), the Tm in data set [1] turned out to be 53.1 °C. Besides, the folding enthalpy in data set [2] was -32.8 kcal/mol.

As for GCGGAGACCCGC ((((....)))), the Tm in data set [1] turned out to be 52.8 °C. Also, the folding enthalpy in data set [2] was -20.5 kcal/mol.

In the case of GCGGAGCGAAAGCAACGC (((..((....))..))), the Tm in data set [1] came to 66.9 °C. Moreover, in data set [2], the folding enthalpy was -20.2 kcal/mol.

In the case of GCGGAGCGAAAGCACGGC ((.(.((....)).).)), the Tm in data set [1] worked out at 45.5 °C. In addition, the folding enthalpy in data set [2] was -9.69 kcal/mol.

Consider GCGGAGCGAAAGCCACGC (((..((....))..))), for which the Tm in data set [1] is 58.4 °C. The folding enthalpy in data set [2] is -15.7 kcal/mol.

Turning to GCGGAGCGAAAGCCCAGC ((.(.((....)).).)), the Tm in data set [1] was 42.5 °C. Moreover, the folding enthalpy in data set [2] was -12.1 kcal/mol.

Take GCGGAGCGAAAGCGCGGC ((.(.((....)).).)): the Tm in data set [1] worked out at 58.6 °C. In data set [2], the folding enthalpy is -15.3 kcal/mol.

As to GCGGAGCGAAAGCTCTGC ((.((((....)))).)), in data set [1], the Tm turned out to be 68 °C. In data set [2], the folding enthalpy is -35.8 kcal/mol.

Take GCGGAGCGAAAGCTTTGC ((..(((....)))..)): the Tm in data set [1] was 45.5 °C. Moreover, the folding enthalpy in data set [2] was -14.3 kcal/mol.

With GCGGAGGGAAACCTTCGC (((.(((....))).))), the Tm in data set [1] turned out to be 56.5 °C. Besides, in data set [2], the folding enthalpy was -46.5 kcal/mol.

As for GCGGAGTCCGC ((((...)))), the Tm in data set [1] is 52.4 °C. Besides, the folding enthalpy in data set [2] was -25.6 kcal/mol.
